Converted amounts (≈) assume the structure as drawn. One block for each compound: values may come before it. The source made the active and inactive calls. No cut-off for these calls is given here. Numbered stars: 1 amine (or outer) side, 2 acyl side, 3 side chain; on linkers, the order of the positions; unused ones are H or OH. Bridge positions count the residues as written; N and C are the ends. Square brackets hold non-standard residues; d marks the D form. Peptide text beside a SMILES is read from it. I, II: the chains in the order shown. Actinocin(1to9) = Cc1c2oc3c(C)ccc(C(=O)[*:2])c3nc-2c(C(=O)[*:1])c(N)c1=O; NMeV = CN[C@H](C(=O)O)C(C)C; Sar = CNCC(=O)O
Experiments:
[1] = Dissociation constant, pKa of the compound; type: physicochemical
Staphylococcus aureus [2] = test: Antibacterial activity against Staphylococcus aureus NCTC 8325 after 16 to 20 hrs by broth microdilution method; type: functional
How it was run: (§1)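 Broth microdilution in cation-adjusted Mueller Hinton broth. Compounds were serially diluted twofold in DMSO at 50-fold final strength (2% DMSO final). The inoculum was 1 × 10^4 cells per well. Plates were incubated at 37 °C for 16–20 h, and growth was read as absorbance at 600 nm.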

Staphylococcus aureus [3] = test: microbe, parasite or virus in culture; conditions: isolate d20A1
Staphylococcus aureus [4] = test: Antibacterial activity against Staphylococcus aureus NCTC 8325 after 16 to 20 hrs by broth microdilution method in presence of efflux pump inhibitor reserpine; type: functional
How it was run: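 Broth microdilution in cation-adjusted MHB with reserpine at 20 µg/ml final in the medium as efflux inhibitor. Twofold DMSO dilutions were made (2% DMSO final) with 1 × 10^4 cells per well. Incubation was 37 °C for 16–20 h, with growth read at 600 nm.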

Staphylococcus aureus [5] = test: Antibacterial activity against Staphylococcus aureus NCTC 8325 harboring genetic deletion of mepR gene after 16 to 20 hrs by broth microdilution method; type: functional; how it was run: as §1
Staphylococcus aureus [6] = test: Antibacterial activity against Staphylococcus aureus NCTC 8325 harboring genetic deletion of mepRA gene after 16 to 20 hrs by broth microdilution method; type: functional; how it was run: as §1
Staphylococcus aureus [7] = test: Antibacterial activity against Staphylococcus aureus NCTC 8325 carrying expression vector pG154 after 16 to 20 hrs by broth microdilution method; type: functional; how it was run: as §1
Staphylococcus aureus [8] = test: Antibacterial activity against Staphylococcus aureus NCTC 8325 carrying expression vector pG154 after 16 to 20 hrs by broth microdilution method in presence of anhydrous tetracycline; type: functional
How it was run: (§2)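 Broth microdilution in cation-adjusted MHB containing anhydrous tetracycline at 100 ng/ml final to induce the pG154 expression vector. Twofold DMSO compound dilutions were used (2% DMSO final) with 1 × 10^4 cells per well. Incubation was 37 °C for 16–20 h, and absorbance was read at 600 nm.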

Staphylococcus aureus [9] = test: Antibacterial activity against Staphylococcus aureus NCTC 8325 carrying expression vector pG154 with mepA gene after 16 to 20 hrs by broth microdilution method; type: functional; how it was run: as §1
Staphylococcus aureus [10] = test: Antibacterial activity against Staphylococcus aureus NCTC 8325 carrying expression vector pG154 with mepA gene after 16 to 20 hrs by broth microdilution method in presence of anhydrous tetracycline; type: functional; how it was run: as §2
Staphylococcus aureus [11] = test: Antibacterial activity against Staphylococcus aureus NCTC 8325 harboring genetic deletion of mepRA gene and carrying expression vector pG154 after 16 to 20 hrs by broth microdilution method; type: functional; how it was run: as §1
Staphylococcus aureus [12] = test: Antibacterial activity against Staphylococcus aureus NCTC 8325 harboring genetic deletion of mepRA gene and carrying expression vector pG154 after 16 to 20 hrs by broth microdilution method in presence of anhydrous tetracycline; type: functional; how it was run: as §2
Staphylococcus aureus [13] = test: Antibacterial activity against Staphylococcus aureus NCTC 8325 harboring genetic deletion of mepRA gene and carrying expression vector pG154 with mepA gene after 16 to 20 hrs by broth microdilution method; type: functional; how it was run: as §1
Staphylococcus aureus [14] = test: Antibacterial activity against Staphylococcus aureus NCTC 8325 harboring genetic deletion of mepRA gene and carrying expression vector pG154 with mepA gene after 16 to 20 hrs by broth microdilution method in presence of anhydrous tetracycline; type: functional; how it was run: as §2
Staphylococcus aureus [15] = test: Upregulation of mepA gene expression in MBX-1090-resistant Staphylococcus aureus isolate d20A1 at 0.4 ug/ml by RT-PCR analysis relative to wild type; type: functional
Staphylococcus aureus [16] = test: Upregulation of mepB gene expression in MBX-1090-resistant Staphylococcus aureus isolate d20A1 at 0.4 ug/ml by RT-PCR analysis relative to wild type; type: functional
Staphylococcus aureus [17] = test: Upregulation of conventional hypothetical protein mRNA expression in MBX-1090-resistant Staphylococcus aureus isolate d20A1 at 0.4 ug/ml by RT-PCR analysis relative to wild type; type: functional
Staphylococcus aureus [18] = test: Downregulation of protein A gene expression in MBX-1090-resistant Staphylococcus aureus isolate d20A1 at 0.4 ug/ml by RT-PCR analysis relative to wild type; type: functional
Staphylococcus aureus [19] = test: Modulation of ribH gene expression in MBX-1090-resistant Staphylococcus aureus isolate d20A1 at 0.4 ug/ml by RT-PCR analysis relative to wild type; type: functional
Staphylococcus aureus [20] = test: Modulation of ribA gene expression in MBX-1090-resistant Staphylococcus aureus isolate d20A1 at 0.4 ug/ml by RT-PCR analysis relative to wild type; type: functional
Staphylococcus aureus [21] = test: Modulation of ribE gene expression in MBX-1090-resistant Staphylococcus aureus isolate d20A1 at 0.4 ug/ml by RT-PCR analysis relative to wild type; type: functional
Staphylococcus aureus [22] = test: Modulation of ribD gene expression in MBX-1090-resistant Staphylococcus aureus isolate d20A1 at 0.4 ug/ml by RT-PCR analysis relative to wild type; type: functional
Staphylococcus aureus [23] = test: Selectivity ratio of MIC for Staphylococcus aureus NCTC 8325 to MIC for Staphylococcus aureus NCTC 8325 in presence of efflux pump inhibitor reserpine; type: functional
How it was run: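 MICs by modified broth microdilution in cation-adjusted Mueller Hinton broth. Twofold dilutions were made in DMSO at 50× (2% DMSO final), with 1 × 10^4 cells per well. Growth was read as A600 after 16–20 h at 37 °C. Reserpine was added to the medium at 20 µg/ml final to inhibit efflux.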

Staphylococcus aureus [24] = test: Induction of mepA gene expression in Staphylococcus aureus NCTC 8325 at 0.125 ug/ml by RT-PCR analysis; type: functional, organism-based
How it was run: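 S. aureus overnight culture diluted 1/200 in TSB and grown at 37 °C with shaking (250 rpm) to OD600 0.3. Triplicate 5 ml aliquots were exposed to compound or DMSO (2% final) for 3 h at 37 °C. RNA was purified and DNase-treated; 1 µg was reverse-transcribed with random hexamers, with a no-RT control. mepA signal was normalized to rho, untreated set to 1; three experiments, SD.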

Staphylococcus aureus [25] = test: Induction of mepR gene expression in Staphylococcus aureus NCTC 8325 at 0.125 ug/ml by RT-PCR analysis; type: functional, organism-based
[26] = Selectivity ratio of MIC for MBX-1090-resistant Staphylococcus aureus isolate d20A1 to MIC for Staphylococcus aureus NCTC 8325; type: functional
How it was run: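 Ratio of resistant-mutant MIC to NCTC 8325 MIC. Both MICs came from broth microdilution in cation-adjusted MHB with 2% DMSO final and 1 × 10^4 cells per well, incubated at 37 °C for 16–20 h and read at 600 nm.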

- pKa [1]: 11.6
SMILES: N=C(N)c1ccc(-c2cc3ccc(C(=N)N)cc3[nH]2)cc1 [DAPI]

SMILES: CC1(C)S[C@@H]2[C@H](NC(=O)[C@H](N)c3ccccc3)C(=O)N2[C@H]1C(=O)O [AMPICILLIN]
- MIC (Staphylococcus aureus [2]): 0.0625 µg/mL (≈ 0.179 µM)
- MIC (Staphylococcus aureus [3]): 0.0625 µg/mL (≈ 0.179 µM)

SMILES: c1cc2cc(-c3ccc(-c4cc5ccc(C6=NCCN6)cc5[nH]4)cc3)[nH]c2cc1C1=NCCN1
- pKa [1]: 9.6
- MIC (Staphylococcus aureus [2]): 0.25 µg/mL (≈ 0.562 µM)
- MIC (Staphylococcus aureus [4]): 0.125 µg/mL
- MIC (Staphylococcus aureus [5]): 0.25 µg/mL (≈ 0.562 µM)
- MIC (Staphylococcus aureus [6]): 0.5 µg/mL (≈ 1.12 µM)
- MIC (Staphylococcus aureus [7]): 0.5 µg/mL (≈ 1.12 µM)
- MIC (Staphylococcus aureus [8]): 1 µg/mL
- MIC (Staphylococcus aureus [9]): 0.5 µg/mL (≈ 1.12 µM)
- MIC (Staphylococcus aureus [10]): 0.25 µg/mL
- MIC (Staphylococcus aureus [11]): 0.5 µg/mL (≈ 1.12 µM)
- MIC (Staphylococcus aureus [12]): 0.5 µg/mL
- MIC (Staphylococcus aureus [13]): 0.25 µg/mL (≈ 0.562 µM)
- MIC (Staphylococcus aureus [14]): 8 µg/mL
- fold change (FC) (Staphylococcus aureus [15]): 8.7
- fold change (FC) (Staphylococcus aureus [16]): 4.2
- fold change (FC) (Staphylococcus aureus [17]): 6.8
- fold change (FC) (Staphylococcus aureus [18]): 3.1
- fold change (FC) (Staphylococcus aureus [19]): 2.1
- fold change (FC) (Staphylococcus aureus [20]): 1.2
- fold change (FC) (Staphylococcus aureus [21]): 1.2
- fold change (FC) (Staphylococcus aureus [22]): 1.3
- MIC (Staphylococcus aureus [3]): 0.5 µg/mL (≈ 1.12 µM)

SMILES: c1cc2cc(-c3ccc(-c4cc5ccc(C6=NCCCN6)cc5[nH]4)cc3)[nH]c2cc1C1=NCCCN1
- pKa [1]: 12.8
- MIC (Staphylococcus aureus [2]): 0.5 µg/mL (≈ 1.06 µM)
- MIC (Staphylococcus aureus [4]): 0.125 µg/mL
- MIC (Staphylococcus aureus [5]): 0.25 µg/mL (≈ 0.529 µM)
- MIC (Staphylococcus aureus [6]): 0.5 µg/mL (≈ 1.06 µM)
- MIC (Staphylococcus aureus [7]): 0.5 µg/mL (≈ 1.06 µM)
- MIC (Staphylococcus aureus [8]): 0.5 µg/mL
- MIC (Staphylococcus aureus [9]): 0.5 µg/mL (≈ 1.06 µM)
- MIC (Staphylococcus aureus [10]): 0.125 µg/mL
- MIC (Staphylococcus aureus [11]): 0.5 µg/mL (≈ 1.06 µM)
- MIC (Staphylococcus aureus [12]): 0.5 µg/mL
- MIC (Staphylococcus aureus [13]): 0.5 µg/mL (≈ 1.06 µM)
- MIC (Staphylococcus aureus [14]): 0.125 µg/mL
- Selectivity ratio (Staphylococcus aureus [23]): 4
- Activity (Staphylococcus aureus [24]): Active
- Activity (Staphylococcus aureus [25]): Active
- MIC (Staphylococcus aureus [3]): 0.5 µg/mL (≈ 1.06 µM)

SMILES: C/C(=C\C(=O)OCCCCCCCCC(=O)O)C[C@@H]1OC[C@H](C[C@@H]2O[C@H]2[C@@H](C)[C@H](C)O)[C@@H](O)[C@H]1O [MUPIROCIN]
- MIC (Staphylococcus aureus [2]): 0.0312 µg/mL (≈ 0.0624 µM)
- MIC (Staphylococcus aureus [3]): 0.0312 µg/mL (≈ 0.0624 µM)

SMILES: O=C(N[C@H](CO)[C@H](O)c1ccc([N+](=O)[O-])cc1)C(Cl)Cl [CHLORAMPHENICOL]
- MIC (Staphylococcus aureus [2]): 8 µg/mL (≈ 24.8 µM)
- MIC (Staphylococcus aureus [3]): 8 µg/mL (≈ 24.8 µM)

SMILES: CC1(C)S[C@@H]2[C@H](NC(=O)C(C(=O)O)c3ccccc3)C(=O)N2[C@H]1C(=O)O (stereo partly drawn) [CARBENICILLIN]
- MIC (Staphylococcus aureus [2]): 0.0625 µg/mL (≈ 0.165 µM)
- MIC (Staphylococcus aureus [3]): 0.0625 µg/mL (≈ 0.165 µM)

SMILES: c1cc2cc(-c3ccc4cc(-c5ccc6oc(C7=NCCN7)cc6c5)[nH]c4c3)[nH]c2cc1C1=NCCN1
- MIC (Staphylococcus aureus [2]): 0.5 µg/mL (≈ 1.03 µM)
- MIC (Staphylococcus aureus [4]): 0.25 µg/mL
- MIC (Staphylococcus aureus [5]): 0.5 µg/mL (≈ 1.03 µM)
- MIC (Staphylococcus aureus [6]): 1 µg/mL (≈ 2.06 µM)
- MIC (Staphylococcus aureus [7]): 1 µg/mL (≈ 2.06 µM)
- MIC (Staphylococcus aureus [8]): 1 µg/mL
- MIC (Staphylococcus aureus [9]): 1 µg/mL (≈ 2.06 µM)
- MIC (Staphylococcus aureus [10]): 0.25 µg/mL
- MIC (Staphylococcus aureus [11]): 1 µg/mL (≈ 2.06 µM)
- MIC (Staphylococcus aureus [12]): 0.5 µg/mL
- MIC (Staphylococcus aureus [13]): 0.5 µg/mL (≈ 1.03 µM)
- MIC (Staphylococcus aureus [14]): 0.5 µg/mL
- MIC (Staphylococcus aureus [3]): 1 µg/mL (≈ 2.06 µM)

SMILES: CC[C@H]1OC(=O)[C@H](C)[C@@H](O[C@H]2C[C@@](C)(OC)[C@@H](O)[C@H](C)O2)[C@H](C)[C@@H](O[C@@H]2O[C@H](C)C[C@H](N(C)C)[C@H]2O)[C@](C)(O)C[C@@H](C)C(=O)[C@H](C)[C@@H](O)[C@]1(C)O [ERYTHROMYCIN]
- MIC (Staphylococcus aureus [2]): 1 µg/mL (≈ 1.36 µM)
- MIC (Staphylococcus aureus [3]): 0.5 µg/mL (≈ 0.681 µM)

SMILES: O=C(O)c1cn(C2CC2)c2cc(N3CCNCC3)c(F)cc2c1=O [CIPROFLOXACIN]
- MIC (Staphylococcus aureus [2]): 0.195 µg/mL (≈ 0.589 µM)
- Selectivity ratio [26]: 2
- MIC (Staphylococcus aureus [3]): 0.391 µg/mL (≈ 1.18 µM)

SMILES: Cc1c2oc3c(C)ccc(C(=O)N[C@@H]4C(=O)N[C@H](C(C)C)C(=O)N5CCC[C@H]5C(=O)N(C)CC(=O)N(C)[C@@H](C(C)C)C(=O)O[C@@H]4C)c3nc-2c(C(=O)N[C@@H]2C(=O)N[C@H](C(C)C)C(=O)N3CCC[C@H]3C(=O)N(C)CC(=O)N(C)[C@@H](C(C)C)C(=O)O[C@@H]2C)c(N)c1=O [DACTINOMYCIN] (I: T[dV]P[Sar][NMeV] / II: T[dV]P[Sar][NMeV]; ester I:1-I:C, II:1-II:C; linker I:N-II:N via Actinocin(1to9))
- MIC (Staphylococcus aureus [2]): 0.625 µg/mL (≈ 0.498 µM)
- MIC (Staphylococcus aureus [3]): 0.625 µg/mL (≈ 0.498 µM)

Source: ChEMBL document CHEMBL1157072 (Bioorg Med Chem, 2010)
